Test results from ChEMBL document CHEMBL4680124, “2-Styryl-4-aminoquinazoline derivatives as potent DNA-cleavage, p53-activation and in vivo effective anticancer agents” (Eur J Med Chem, 2020).
pIC50: −log10 of the molar value. Active and inactive are the calls of the source. No cut-off for these calls is given here.

What was measured:
MGC-803 [1] = assay: Antitumor activity against human MGC-803 cells xenografted in BALB/C nude mouse assessed as tumor growth inhibition at 10 mg/kg, ip administered every 2 days and measured 3 times per week for 16 days; format: functional; set-up: scale not given: the % may be the effect or the level left; settings: time 16 day
In short: (§1)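 Male BALB/c nude mice, 6 weeks old, given 5×10^6 MGC-803 cells s.c. in the flank. When tumors reached about 80 mm3, mice were randomized (n = 6/group) and dosed i.p. every 2 days. Vehicle was 5% DMSO in saline. Drug solutions were 1.0 or 2.0 mg/mL (DMSO/saline). Tumor length and width plus body weight were measured three times weekly; volume = lw²/2. Mean ± SD.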

A549 = assay: Cytotoxicity against human A549 cells expressing wild type p53 assessed as reduction in cell viability preincubated for 48 hrs and measured after 4 hrs by MTT assay; format: functional, cell-based
PC-3 = assay: Cytotoxicity against human PC-3 cells assessed as reduction in cell viability preincubated for 48 hrs and measured after 4 hrs by MTT assay; format: functional, cell-based
MGC-803 [2] = assay: Induction of apoptosis in human MGC-803 cells assessed as nuclear fragmentation incubated at 0.5 to 2.5 uM for 24 hrs by Hoechst 33258 staining based analysis; format: functional, cell-based; settings: dose 0.5-2.5 µM
In short: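 Cells in six-well plates were treated for the indicated time, then fixed 10 min in 4% paraformaldehyde and washed twice in PBS. Nuclei were stained 5 min with Hoechst 33258, washed twice in PBS and examined by fluorescence microscopy.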

MGC-803 [3] = assay: Cell cycle arrest in human MGC-803 cells assessed as accumulation at G1 phase at 0.25 uM after 48 hrs by propidium iodide staining-based flow cytometric analysis (reference value: 46.96 %); format: functional
MGC-803 [4] = assay: Induction of apoptosis in human MGC-803 cells assessed as activation of caspase 9 at 2.5 uM incubated for 24 hrs by flow cytometric analysis (reference value: 2.82%); format: functional
[5] = Induction of mitochondria membrane potential loss in human MGC-803 cells assessed as increase in green fluorescence at 1 uM incubated 24 hrs by JC-1 probe based flow cytometry analysis (reference value: 4.67%); format: functional
MGC-803 [6] = assay: Cell cycle arrest in human MGC-803 cells assessed as accumulation at G2/M phase at 0.5 uM after 48 hrs by propidium iodide staining-based flow cytometric analysis (reference value: 7.94%); format: functional
MGC-803 [7] = assay: Cell cycle arrest in human MGC-803 cells assessed as accumulation at G2/M phase at 0.25 uM after 48 hrs by propidium iodide staining-based flow cytometric analysis (reference value: 7.94%); format: functional
MGC-803 [8] = assay: Induction of apoptosis in human MGC-803 cells assessed as early apoptotic cells at 0.5 uM measured after 24 hrs by Annexin-V/propidium iodide staining-based flow cytometric analysis (Rvb =0.84%)
[9] = Induction of mitochondria membrane potential loss in human MGC-803 cells assessed as increase in green fluorescence at 0.5 uM incubated 24 hrs by JC-1 probe based flow cytometry analysis (reference value: 4.67%); format: functional
MGC-803 [10] = assay: Cell cycle arrest in human MGC-803 cells assessed as accumulation at S phase at 0.25 uM after 48 hrs by propidium iodide staining-based flow cytometric analysis (reference value: 45.1 %); format: functional
Calf thymus DNA [11] = assay: Binding affinity to calf thymus DNA assessed as quenching in emission band measured at 0.5:1 to 5:1 compound to EB ratio by ethidium bromide competitive displacement assay; settings: Bos taurus
In short: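 Competitive displacement using EB (10 µM) with ct-DNA (20 µM) in Tris-HCl, pH 7.4, 25 °C. Compound added stepwise from 10 to 100 µM; 5 min equilibration after each addition, then fluorescence emission recorded (slits 5 nm). Quenching constant from the Stern–Volmer equation.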

MGC-803 [12] = assay: Induction of apoptosis in human MGC-803 cells assessed as necrotic cells at 1 uM measured after 24 hrs by Annexin-V/propidium iodide staining-based flow cytometric analysis (Rvb =6.05%)
Calf thymus DNA [13] = assay: Binding affinity to calf thymus DNA assessed as hypochromism by measuring absorption spectra at 20 uM incubated for 5 mins by UV-Vis absorption spectrometry; format: tissue-based; settings: Bos taurus
In short: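 Compound at 20 µM in Tris-HCl buffer, 25 °C, titrated with ct-DNA at [DNA]/[compound] 0 to 1.0 in steps of 0.1. Absorption spectra recorded at 295–360 nm after 5 min equilibration following each addition.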

[14] = Toxicity against BALB/c nude mouse xenografted with human MGC-803 cells assessed as body weight at 20 mg/kg, ip administered every 2 days and measured 3 times per week for 16 days; format: organism-based; settings: in vivo, 384 h, time 16 day
In short: (§2)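 Male BALB/c nude mice, 6 weeks old, received 5×10^6 MGC-803 cells subcutaneously in the flank. At about 80 mm3, mice were randomized (n = 6/group). They were dosed i.p. every 2 days with vehicle (5% DMSO in saline, v/v) or drug in DMSO/saline at 1.0 or 2.0 mg/mL. Body weight was recorded three times weekly; mean ± SD.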

Mus musculus = assay: Toxicity against BALB/c nude mouse xenografted with human MGC-803 cells assessed as body weight at 10 mg/kg, ip administered every 2 days and measured 3 times per week for 16 days; format: organism-based; settings: in vivo, 384 h, time 16 day; in short: as §2
MGC-803 [15] = assay: Induction of apoptosis in human MGC-803 cells assessed as increase in Bax expression at 0.5 to 2.5 uM measured after 24 hrs by Western blot analysis; format: functional, cell-based; settings: dose 0.5-2.5 µM
In short: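 MGC-803 cells (2×10^6) plated overnight, then treated for 24 h at 0.5, 1.0 or 2.5 µM (test agent) or 5.0 µM (comparator). Whole-cell lysates separated by SDS-PAGE, transferred to PVDF and probed with primary antibodies. AP-linked anti-rabbit IgG, ECL detection, β-actin loading control. Representative of three experiments.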

T-24 = assay: Cytotoxicity against human T-24 cells […] assessed as reduction in cell viability preincubated for 48 hrs and measured after 4 hrs by MTT assay; format: functional, cell-based
MGC-803 [16] = assay: Induction of ROS generation in human MGC-803 cells assessed as intracellular ROS level at 0 to 2.5 uM after 24 hrs by DCFH-DA staining-based flow cytometric analysis; format: functional, cell-based; settings: dose 0-2.5 µM
In short: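 MGC-803 cells treated at 0.5, 1.0 or 2.5 µM for 24 h, harvested, washed in cold PBS and loaded with DCFH-DA at 37 °C for 30 min in the dark. Washed three times in PBS; fluorescence read by flow cytometry. Representative of three experiments.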

MGC-803 [17] = assay: Antitumor activity against human MGC-803 cells xenografted in BALB/C nude mouse assessed as tumor growth inhibition at 10 mg/kg, ip administered every 2 days and measured 3 times per week; format: functional, organism-based; settings: time 2.0 day; in short: as §1
MGC-803 [18] = assay: Induction of apoptosis in human MGC-803 cells assessed as early apoptotic cells at 1 uM measured after 24 hrs by Annexin-V/propidium iodide staining-based flow cytometric analysis (Rvb =0.84%)
MGC-803 [19] = assay: Induction of apoptosis in human MGC-803 cells assessed as late apoptotic cells at 2.5 uM measured after 24 hrs by Annexin-V/propidium iodide staining-based flow cytometric analysis (Rvb =0.93%)

NCCCCNc1nc(/C=C/c2ccc([N+](=O)[O-])cc2)nc2ccccc12
Activity (MGC-803 [1]): 35.9%
pIC50 (A549): 5.26
pIC50 (PC-3): 5.34
Activity (MGC-803 [2]): Active
Activity (MGC-803 [3]): 7.66%
Activity (MGC-803 [4]): 57.35%
Activity [5]: 13.9%
Activity (MGC-803 [6]): 72.67%
Activity (MGC-803 [7]): 55.43%
Activity (MGC-803 [8]): 14%
Activity [9]: 8.91%
Activity (MGC-803 [10]): 36.91%
Activity (Calf thymus DNA [11]): Active
Activity (MGC-803 [12]): 2.21%
Activity (Calf thymus DNA [13]): Active
Activity [14]: Non-Toxic
Activity (Mus musculus): Non-Toxic
Activity (MGC-803 [15]): Active
pIC50 (T-24): 5.75
Activity (MGC-803 [16]): Active
Activity (MGC-803 [17]): Active
Activity (MGC-803 [18]): 27.5%
Activity (MGC-803 [19]): 55.9%
